In ChEMBL document CHEMBL1629579, “Correlating echinocandin MIC and kinetic inhibition of fks1 mutant glucan synthases for Candida albicans: implications for interpretive breakpoints” (Antimicrob Agents Chemother, 2009):
Converted amounts (≈) assume the structure as drawn. Numbered stars: 1 amine (or outer) side, 2 acyl side, 3 side chain; on linkers, the order of the positions; unused ones are H or OH. Bridge positions count the residues as written; N and C are the ends. Square brackets hold non-standard residues; d marks the D form. Peptide text beside a SMILES is read from it. * marks the point of attachment. hTyr(3S-OH,4S-OH,3'-OSO3H) = N[C@H](C(=O)O)[C@H](O)[C@@H](O)c1ccc(O)c(OS(=O)(=O)O)c1; Orn(4R-OH,5R-OH) = O=C([C@H](C[C@@H](O)[C@@H](O)N[*:3])N[*:1])[*:2]; Pro(3S-OH,4S-Me) = C[C@H]1CN[C@H](C(=O)O)[C@H]1O; X1 = CCCCCOc1ccc(-c2cc(-c3ccc(C(=O)*)cc3)no2)cc1; Gln(3R-OH) = NC(=O)C[C@@H](O)[C@H](N)C(=O)O; Hyp = O=C(O)[C@@H]1C[C@@H](O)CN1

Columns and labels:
Candida albicans [1] = experiment: Antimicrobial activity against Candida albicans SC5314 by M27-A3 method in presence of 50% human serum; assay type: functional
How it was run: (§1)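 Broth microdilution per CLSI M27-A3 in RPMI 1640, done in triplicate on three separate days. Each strain was tested with and without 50% human serum. C. krusei ATCC 6258 and C. parapsilosis ATCC 22019 served as QC strains. Arithmetic means are reported, and geometric means were used for comparison.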

Candida albicans [2] = experiment: Antimicrobial activity against Candida albicans 36082 by M27-A3 method; assay type: functional
How it was run: (§2)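 Broth microdilution per CLSI M27-A3 in RPMI 1640, with and without 50% human serum, in triplicate. C. krusei ATCC 6258 and C. parapsilosis ATCC 22019 served as quality-control strains. MIC reported as arithmetic mean of three repetitions on separate days.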

Candida albicans [3] = experiment: Antimicrobial activity against Candida albicans 90028 by M27-A3 method; assay type: functional; how it was run: as §2
Candida albicans [4] = experiment: Antimicrobial activity against Candida albicans 90028 by M27-A3 method in presence of 50% human serum; assay type: functional; how it was run: as §1
Candida albicans [5] = experiment: Antimicrobial activity against Candida albicans 1002 by M27-A3 method; assay type: functional; how it was run: as §2
Candida albicans [6] = experiment: Antimicrobial activity against Candida albicans 3795 by M27-A3 method; assay type: functional; how it was run: as §2
Candida albicans [7] = experiment: Antimicrobial activity against Candida albicans 3795 by M27-A3 method in presence of 50% human serum; assay type: functional; how it was run: as §1
Candida albicans [8] = experiment: Antimicrobial activity against Candida albicans 119 harboring FKS1 T1921C mutant gene and FKS1 hotspot1 F641L mutant gene by M27-A3 method; assay type: functional; how it was run: as §1
Candida albicans [9] = experiment: Antimicrobial activity against Candida albicans 2762 harboring FKS1 T1922C mutant gene and FKS1 hotspot1 F641S mutant gene by M27-A3 method; assay type: functional; how it was run: as §1
Candida albicans [10] = experiment: Antimicrobial activity against Candida albicans 205 harboring FKS1 T1933C mutant gene and FKS1 hotspot1 S645P mutant gene by M27-A3 method; assay type: functional; how it was run: as §1
Candida albicans [11] = experiment: Antimicrobial activity against Candida albicans 205 harboring FKS1 T1933C mutant gene and FKS1 hotspot1 S645P mutant gene by M27-A3 method in presence of 50% human serum; assay type: functional; how it was run: as §1
Candida albicans [12] = experiment: Antimicrobial activity against Candida albicans 89 harboring FKS1 C1934A mutant gene and FKS1 hotspot1 S645Y mutant gene by M27-A3 method in presence of 50% human serum; assay type: functional; how it was run: as §1
Candida albicans [13] = experiment: Antimicrobial activity against Candida albicans 149 harboring FKS1 G1942T mutant gene and FKS1 hotspot1 D648Y mutant gene by M27-A3 method; assay type: functional; how it was run: as §1
Candida albicans [14] = experiment: Antimicrobial activity against Candida albicans 121 harboring FKS1 G4082A mutant gene and FKS1 hotspot2 R1361H mutant gene by M27-A3 method; assay type: functional; how it was run: as §1
Candida albicans [15] = experiment: Antimicrobial activity against Candida albicans 121 harboring FKS1 G4082A mutant gene and FKS1 hotspot2 R1361H mutant gene by M27-A3 method in presence of 50% human serum; assay type: functional; how it was run: as §1
Candida albicans [16] = experiment: Antimicrobial activity against Candida albicans 194 harboring FKS1 C1934T/G4082R mutant gene and FKS1 hotspot1 S645F mutant gene and FKS1 hotspot2 R1361R/H mutant gene by M27-A3 method; assay type: functional; how it was run: as §1
Candida albicans [17] = experiment: Antimicrobial activity against Candida albicans A15 harboring FKS1 T1933Y mutant gene and FKS1 hotspot1 S645S/P mutant gene by M27-A3 method in presence of 50% human serum; assay type: functional; how it was run: as §1
Candida albicans [18] = experiment: Antimicrobial activity against Candida albicans A15-10 harboring FKS1 T1933C mutant gene and FKS1 hotspot1 S645P mutant by M27-A3 method in presence of 50% human serum; assay type: functional; how it was run: as §1
[19] = Inhibition of Candida albicans SC5314 1,3-beta-D-glucan synthase subunit FKS1p
How it was run: (§3)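 Enzyme is product-entrapped 1,3-β-D-glucan synthase, enriched from membranes of each strain grown at 37°C with shaking in YPD broth to early stationary phase. Filtration polymerization assay uses [3H]UDPG, started by adding enzyme and run 60 min at 25°C. Echinocandins are added as serial dilutions, with 1% DMSO controls for anidulafungin. IC50 is from a variable-slope sigmoidal fit; values are triplicate arithmetic means.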

[20] = Inhibition of Candida albicans 36082 1,3-beta-D-glucan synthase subunit FKS1p; how it was run: as §3
[21] = Inhibition of Candida albicans 1002 1,3-beta-D-glucan synthase subunit FKS1p
How it was run: (§4)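 Product-entrapped glucan synthase from YPD-grown cells (37°C, early stationary phase) in a filtration polymerization assay with [3H]UDPG. Echinocandin serial dilutions were added, with 1% DMSO in controls for anidulafungin. Reactions were started with enzyme, run 60 min at 25°C and stopped on ice. IC50 came from a variable-slope sigmoidal fit, in triplicate.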

[22] = Inhibition of Candida albicans 119 1,3-beta-D-glucan synthase subunit FKS1p T1921C mutant; how it was run: as §4
[23] = Inhibition of Candida albicans 177 1,3-beta-D-glucan synthase subunit FKS1p T1922C mutant; how it was run: as §3
[24] = Inhibition of Candida albicans 5415 1,3-beta-D-glucan synthase subunit FKS1p T1933C mutant; how it was run: as §3
[25] = Inhibition of Candida albicans 90 1,3-beta-D-glucan synthase subunit FKS1p G4082R mutant; how it was run: as §3
Candida albicans [26] = experiment: Activity at Candida albicans 1002 1,3-beta-D-glucan synthase subunit FKS1p
How it was run: (§5)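 Glucan synthase from cells grown at 37°C with vigorous shaking to early stationary phase in YPD. Membrane enzyme enriched by product entrapment. Serial echinocandin dilutions; ANF controls held 1% DMSO. Reaction started by adding enzyme, run 60 min at 25°C in a filtration polymerization assay, stopped on ice. IC50 from a variable-slope sigmoidal fit; means of three repetitions on separate days.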

Candida albicans [27] = experiment: Activity at Candida albicans 3107 1,3-beta-D-glucan synthase subunit FKS1p; how it was run: as §5
Candida albicans [28] = experiment: Activity at Candida albicans 119 1,3-beta-D-glucan synthase subunit FKS1p T1921C mutant
How it was run: (§6)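 Product-entrapped 1,3-β-D-glucan synthase from cells grown in YPD at 37°C to early stationary phase. Wells held 50 mM HEPES pH 7.5, 10% glycerol, 1.5 mg/ml BSA, 25 mM KF, 1 mM EDTA, 25 μM GTP-γ-S, 1 μg enzyme and [3H]UDPG (0.015–2 mM). Reactions ran 60 min at 25°C. Vmax and Km came from Lineweaver-Burke plots, in triplicate.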

Candida albicans [29] = experiment: Activity at Candida albicans 177 1,3-beta-D-glucan synthase subunit FKS1p T1922C mutant; how it was run: as §6
Candida albicans [30] = experiment: Activity at Candida albicans 5415 1,3-beta-D-glucan synthase subunit FKS1p T1933C mutant; how it was run: as §6
Candida albicans [31] = experiment: Activity at Candida albicans 194 1,3-beta-D-glucan synthase subunit FKS1p C1934T/G4082R mutant; how it was run: as §6

For CCCCCOc1ccc(-c2cc(-c3ccc(C(=O)N[C@H]4C[C@@H](O)[C@@H](O)NC(=O)[C@@H]5[C@@H](O)[C@@H](C)CN5C(=O)[C@H]([C@H](O)CC(N)=O)NC(=O)[C@H]([C@H](O)[C@@H](O)c5ccc(O)c(OS(=O)(=O)O)c5)NC(=O)[C@@H]5C[C@@H](O)CN5C(=O)[C@H]([C@@H](C)O)NC4=O)cc3)no2)cc1 [MICAFUNGIN] (X1-[Orn(4R-OH,5R-OH)]T[Hyp][hTyr(3S-OH,4S-OH,3'-OSO3H)][Gln(3R-OH)][Pro(3S-OH,4S-Me)]; lactam 1-C), the MIC (Candida albicans [1]) was 0.5 µg/mL, the MIC (Candida albicans [2]) was 0.03 µg/mL (≈ 0.0236 µM) and the MIC (Candida albicans [3]) was 0.03 µg/mL (≈ 0.0236 µM). It also gave an MIC (Candida albicans [4]) of 0.5 µg/mL, an MIC (Candida albicans [5]) of 0.04 µg/mL (≈ 0.0315 µM) and an MIC (Candida albicans [6]) of 0.03 µg/mL (≈ 0.0236 µM). It also gave an MIC (Candida albicans [7]) of 0.5 µg/mL, an MIC (Candida albicans [8]) of 0.33 µg/mL (≈ 0.26 µM) and an MIC (Candida albicans [9]) of 1 µg/mL (≈ 0.787 µM). For the same compound, the MIC (Candida albicans [10]) was 4 µg/mL (≈ 3.15 µM), the MIC (Candida albicans [11]) was 8 µg/mL and the MIC (Candida albicans [12]) was 8 µg/mL. The MIC (Candida albicans [13]) was 0.83 µg/mL (≈ 0.653 µM), the MIC (Candida albicans [14]) was 0.25 µg/mL (≈ 0.197 µM) and the MIC (Candida albicans [15]) was 8 µg/mL. For the same compound, the MIC (Candida albicans [16]) was 2.67 µg/mL (≈ 2.1 µM), the MIC (Candida albicans [17]) was 2 µg/mL and the MIC (Candida albicans [18]) was 8 µg/mL. It also gave an IC50 [19] of 0.0582 µg/mL (≈ 0.0458 µM), a Ki [19] of 0.02747 µg/mL (≈ 0.0216 µM) and an IC50 [20] of 0.0102 µg/mL (≈ 0.00803 µM). For the same compound, the Ki [20] was 0.02353 µg/mL (≈ 0.0185 µM), the IC50 [21] was 0.05334 µg/mL (≈ 0.042 µM) and the Ki [21] was 0.03452 µg/mL (≈ 0.0272 µM). The IC50 [22] was 0.1836 µg/mL (≈ 0.145 µM), the Ki [22] was 0.1559 µg/mL (≈ 0.123 µM) and the IC50 [23] was 1.441 µg/mL (≈ 1.13 µM). The Ki [23] was 4.40423 µg/mL (≈ 3.47 µM), the IC50 [24] was 1.254 µg/mL (≈ 0.987 µM) and the Ki [24] was 2.75301 µg/mL (≈ 2.17 µM). It also gave an IC50 [25] of 0.07739 µg/mL (≈ 0.0609 µM), a Ki [25] of 0.26473 µg/mL (≈ 0.208 µM) and a Km (Candida albicans [26]) of 122 µM. It also gave a Vmax (Candida albicans [26]) of 5.8 nmol/min, a Km (Candida albicans [27]) of 102 µM and a Vmax (Candida albicans [27]) of 6.04 nmol/min. The Km (Candida albicans [28]) was 54 µM, the Vmax (Candida albicans [28]) was 2.54 nmol/min and the Km (Candida albicans [29]) was 50 µM. The Vmax (Candida albicans [29]) was 4.4 nmol/min, the Km (Candida albicans [30]) was 98 µM and the Vmax (Candida albicans [30]) was 3.12 nmol/min. For the same compound, the Km (Candida albicans [31]) was 61 µM and the Vmax (Candida albicans [31]) was 5.81 nmol/min.
